According to ChEMBL document CHEMBL1125645, “Specific bradycardic agents. 2. Heteroaromatic modifications in the side chain of specific bradycardic benzazepinones: chemistry, pharmacology, and structure-activity relationships” (1991):
Active and inactive are the calls of the source. The calls are words filed in the database; no cut-off is given here.

How the values were obtained:
[1] = test system: Rattus norvegicus; assay: Bradycardic activity was evaluated in an anesthetized rat model as percent heart rate(beats/min) reduction 20 min after iv injection of 5 mg/kg of the compound; NA=Not active; format: functional, organism-based; set-up: dose 5 mg/kg
Summary of the method: (§1)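 Male Chbb:THOM rats, 200-250 g, anesthetized with pentobarbital sodium 50 mg/kg ip, with the trachea cannulated and artificial respiration given. Heart rate was recorded continuously by an ECG-triggered beat-to-beat tachograph before and at 5 and 20 min after a single iv injection of 5 mg/kg. Values are % change from pre-dose, reported ± SEM.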

[2] = test system: Rattus norvegicus; assay: Bradycardic activity was evaluated in an anesthetized rat model as percent heart rate(beats/min) reduction 5 min after iv injection of 5 mg/kg of the compound; NA=Not active; format: functional, organism-based; set-up: dose 5 mg/kg; summary of the method: as §1
[3] = test system: Rattus norvegicus; assay: Hypotensive activity was evaluated in an anesthetized rat model as percent mean aortic blood pressure(mm hg) reduction 5 min after iv injection of 5 mg/kg of the compound; NA=Not active; format: functional, organism-based; set-up: dose 5 mg/kg; conditions: Artery
Summary of the method: (§2)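 In pentobarbital-anesthetized (50 mg/kg ip), artificially ventilated male Chbb:THOM rats (200-250 g), mean aortic pressure was measured through a carotid artery cannula connected to an electromechanical transducer. Readings were taken before and 5 min after 5 mg/kg iv. Values are % change from baseline, ± SEM.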

[4] = test system: Rattus norvegicus; assay: Bradycardic activity was evaluated in an anesthetized rat model as percent heart rate(beats/min) reduction 20 min after iv injection of 5 mg/kg; format: functional; summary of the method: as §1
[5] = test system: Rattus norvegicus; assay: Bradycardic activity was evaluated in an anesthetized rat model as percent heart rate(beats/min) reduction 5 min after iv injection of 5 mg/kg; format: functional; summary of the method: as §1
[6] = organism: Rattus norvegicus; assay: Delta HR ratio measured as the ratio of delta HR(20 min)/delta HR (5 min); format: functional
Summary of the method: (§3)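 Duration-of-action index: the % heart-rate reduction at 20 min divided by that at 5 min after 5 mg/kg iv. Rats were male Chbb:THOM, pentobarbital-anesthetized and ventilated, with heart rate taken from an ECG-triggered tachograph.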

[7] = test system: Rattus norvegicus; assay: Hypotensive activity was evaluated in an anesthetized rat model as percent mean aortic blood pressure(mm hg) reduction 5 min after iv injection of 5 mg/kg; format: functional, Artery; summary of the method: as §2
[8] = (§4) delta HR Ratio measured as the ratio of delta HR(20 min)/delta HR (5 min); format: functional; summary of the method: as §3
[9] = organism: Rattus norvegicus; assay: (§5) Ratio of heart rate reduction to mean arterial blood pressure reduction; format: functional
Summary of the method: (§6)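 Selectivity parameter S: the % heart-rate reduction divided by the % mean arterial pressure reduction, both read 5 min after 5 mg/kg iv in anesthetized, ventilated male Chbb:THOM rats. Heart rate came from an ECG-triggered tachograph and pressure from a carotid cannula.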

[10] = test system: Rattus norvegicus; assay: Bradycardic activity was evaluated in an anesthetized rat model as percent heart rate(beats/min) reduction 20 min after iv injection of 5 mg/kg of the compound; NA= Not active; format: functional, organism-based; set-up: dose 5 mg/kg; summary of the method: as §1
[11] = as §5; format: tissue-based; summary of the method: as §6
[12] = as §4; summary of the method: as §3

SMILES	Delta MAP [3]	Delta HR [4] [%]	Delta HR [5] [%]	Ratio [6]	Delta MAP [7] [%]	Selectivity [9]	other results
COc1cc2c(cc1OC)CC(=O)N(CCCN(C)CCCCn1ccnc1)CC2	inactive	–	–	–	–	–	Delta HR [1]: inactive; Delta HR [2]: inactive
COc1cc2c(cc1OC)CC(=O)N(CCCN(C)Cc1c(C)noc1C)CC2	inactive	-14	-5	2.8	–	–	–
COc1cc2c(cc1OC)CC(=O)N(CCCN(C)CCc1cn(C)cn1)CC2	–	-11	-10	–	-10	1	Ratio [8]: 1.1
COc1cc2c(cc1OC)CC(=O)N(CCCN(C)CCc1ccccn1)CC2	inactive	-16	-15	1.1	–	–	–
COc1ccc2c(CCN(C)CCCN3CCc4cc(OC)c(OC)cc4CC3=O)csc2c1	–	-60	-67	–	-52	1.3	Ratio [8]: 0.89
COc1cc2c(cc1OC)CC(=O)N(CCCN(C)CCc1cncc3cc(OC)c(OC)cc13)CC2	inactive	-5	-5	1	–	–	–
COc1cc2c(cc1OC)CC(=O)N(CCCN(C)CCc1c[nH]cn1)CC2	–	–	–	–	-11	–	Delta HR [10]: inactive; Delta HR [2]: inactive
COc1cc2c(cc1OC)CC(=O)N(CCCN(C)CCc1ccsc1)CC2	inactive	-19	-24	0.79	–	–	–
COc1cc2c(cc1OC)CC(=O)N(CCCN(C)CCc1csc3c1CCCC3)CC2	–	-55	-69	0.8	-43	1.6	–
COc1cc2c(cc1OC)CC(=O)N(CCCN(C)CCc1c[nH]c3ccc(OCc4ccccc4)cc13)CC2	–	-46	-49	0.93	-45	1.1	–
COc1cc2c(cc1OC)CC(=O)N(CCCN(C)CCc1c[nH]c3c(C)cccc13)CC2	–	-44	-50	–	-26	–	Selectivity [11]: 1.9; Ratio [12]: 0.88
COc1cc2c(cc1OC)CC(=O)N(CCCN(C)CCCc1c[nH]c3ccccc13)CC2	–	-47	-62	0.76	-34	1.8	–
COc1cc2c(cc1OC)CC(=O)N(CCCN(C)CCc1cccn1C)CC2	–	-18	-30	0.59	-18	1.7	–
COc1cc2c(cc1OC)CC(=O)N(CCCN(C)CCc1coc3ccccc13)CC2	–	-39	-54	0.72	-39	1.4	–
COc1cc2c(cc1OC)CC(=O)N(CCCN(C)CCc1c[nH]c3ccc(Br)cc13)CC2	–	-27	-33	0.82	-34	0.98	–
COc1cc2c(cc1OC)CC(=O)N(CCCN(C)CCn1cnc3ccccc31)CC2	inactive	-15	-10	1.5	–	–	–
COc1cc2c(cc1OC)CC(=O)N(CCCN(C)CCn1ccnc1)CC2	inactive	–	–	–	–	–	Delta HR [1]: inactive; Delta HR [2]: inactive
COc1cc2c(cc1OC)CC(=O)N(CCCN(C)CCc1scnc1C)CC2	inactive	–	–	–	–	–	Delta HR [1]: inactive; Delta HR [2]: inactive
COc1cc2c(cc1OC)CC(=O)N(CCCN(C)Cc1ccccn1)CC2	inactive	–	–	–	–	–	Delta HR [1]: inactive; Delta HR [2]: inactive
COc1cc2c(cc1OC)CC(=O)N(CCCN(C)CCc1ccncc1)CC2	inactive	-21	-10	2.1	–	–	–
COc1cc2c(cc1OC)CC(=O)N(CCCN(C)Cc1cccnc1)CC2	inactive	–	–	–	–	–	Delta HR [1]: inactive; Delta HR [2]: inactive
COc1cc2c(cc1OC)CC(=O)N(CCCN(C)CCc1csc3ccc(Br)cc13)CC2	–	-17	-50	0.34	-41	1.2	–
